Laboratory results from ChEMBL document CHEMBL4304818, “1,3,4-Oxadiazol-2-ylbenzenesulfonamides as privileged structures for the inhibition of monoamine oxidase B” (Bioorg Med Chem Lett, 2019).

Assays:
[1] = molecular target: T1, Amine oxidase [flavin-containing] B (Homo sapiens, UniProt P27338); assay type: cell-based
T1 sequence (P27338 whole entry): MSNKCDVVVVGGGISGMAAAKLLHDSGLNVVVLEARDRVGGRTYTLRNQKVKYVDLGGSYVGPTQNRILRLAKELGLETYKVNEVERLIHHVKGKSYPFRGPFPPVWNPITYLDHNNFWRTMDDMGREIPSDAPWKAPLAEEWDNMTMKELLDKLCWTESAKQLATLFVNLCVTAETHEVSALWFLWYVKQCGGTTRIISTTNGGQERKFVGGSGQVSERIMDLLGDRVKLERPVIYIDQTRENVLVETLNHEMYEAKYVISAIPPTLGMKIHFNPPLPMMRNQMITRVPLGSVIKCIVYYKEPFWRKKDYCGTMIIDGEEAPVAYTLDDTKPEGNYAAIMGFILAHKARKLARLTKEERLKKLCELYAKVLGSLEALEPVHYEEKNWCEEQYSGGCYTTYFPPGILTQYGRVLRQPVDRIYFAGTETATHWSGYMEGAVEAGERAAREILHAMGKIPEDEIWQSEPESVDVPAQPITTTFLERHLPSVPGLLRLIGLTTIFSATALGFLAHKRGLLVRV

[2] = molecular target: T2, Amine oxidase [flavin-containing] A (Homo sapiens, UniProt P21397); test: Inhibition of human recombinant MAO-A expressed in insect cells microsomes assessed as inhibition of 4-hydroxyquinoline formation using kynuramine as substrate incubated for 20 mins by fluorescence spectrophotometry analysis
T2 sequence (P21397 whole entry): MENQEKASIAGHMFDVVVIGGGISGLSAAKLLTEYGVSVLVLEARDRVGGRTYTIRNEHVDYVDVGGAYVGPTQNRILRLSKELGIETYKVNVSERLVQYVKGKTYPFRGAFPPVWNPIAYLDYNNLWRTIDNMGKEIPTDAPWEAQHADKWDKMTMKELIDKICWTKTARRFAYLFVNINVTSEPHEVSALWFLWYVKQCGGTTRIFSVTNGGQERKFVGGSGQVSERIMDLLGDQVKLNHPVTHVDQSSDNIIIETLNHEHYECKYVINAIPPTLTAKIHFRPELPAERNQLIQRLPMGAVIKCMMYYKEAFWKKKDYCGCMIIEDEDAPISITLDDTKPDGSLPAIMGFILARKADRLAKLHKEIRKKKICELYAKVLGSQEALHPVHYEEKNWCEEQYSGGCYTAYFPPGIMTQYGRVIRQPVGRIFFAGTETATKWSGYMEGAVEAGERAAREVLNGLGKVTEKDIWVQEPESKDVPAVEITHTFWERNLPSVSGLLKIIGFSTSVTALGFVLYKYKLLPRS
Method in brief: (§1)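 Recombinant human MAO-A and MAO-B as enzyme sources with kynuramine as non-selective substrate; product 4-hydroxyquinoline read by fluorescence spectrophotometry. Activity measured across a range of inhibitor concentrations, sigmoidal rate vs log[inhibitor] curves fitted for IC50; triplicate measurements, mean ± SD. Top concentration tested 100 µM. SI taken as IC50(MAO-A)/IC50(MAO-B).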

Homo sapiens = organism: Homo sapiens; test: Selectivity index, ratio of IC50 for human recombinant MAO-A expressed in insect cells microsomes to IC50 for human recombinant MAO-B expressed in insect cells microsomes
Method in brief: as §1

[3] = molecular target: T1, Amine oxidase [flavin-containing] B; test: Inhibition of human recombinant MAO-B expressed in insect cells microsomes assessed as enzyme residual activity preincubated at concentration of 4 times IC50 with enzyme for 24 hrs followed by twofold dilution and incubation at concentration of 2 times IC50 with enzyme for 20 mins using kynuramine as substrate by fluorescence spectrophotometry (reference value: 100%)
[4] = molecular target: T1, Amine oxidase [flavin-containing] B; test: Reversible inhibition of human recombinant MAO-B expressed in insect cells microsomes assessed as enzyme residual activity preincubated at concentration of 4 times IC50 with enzyme for 15 mins followed by dialysis of enzyme-inhibitor mixture for 24 hrs followed by twofold dilution and incubation at concentration of 2 times IC50 with enzyme for 20 mins using kynuramine as substrate by fluorescence …

Structure (SMILES)	IC50 [1] [µM]	IC50 [2] [µM]	Ratio IC50 (Homo sapiens)	Activity [3] [%]	Activity [4] [%]
NS(=O)(=O)c1cccc(-c2nnc(-c3ccc(Cl)cc3)o2)c1	0.21	> 100	> 476		
NS(=O)(=O)c1ccc(-c2nnc(-c3ccc(Cl)cc3)o2)cc1	0.048	68	1420		
Cc1ccc(-c2nnc(-c3ccccc3)o2)cc1S(N)(=O)=O	0.767	> 100	> 130		
NS(=O)(=O)c1ccc(C(=O)NNC(=O)c2ccc(F)cc2)cc1	> 100	39.6	< 0.4		
NS(=O)(=O)c1cc(-c2nnc(-c3ccccc3)o2)ccc1Cl	0.439	> 100	> 228		
NS(=O)(=O)c1ccc(C(=O)NNC(=O)c2ccc(Cl)c(Cl)c2)cc1	10.1	13.6	1.3		
NS(=O)(=O)c1cccc(-c2nnc(-c3ccc(F)cc3)o2)c1	0.975	34.4	35		
Cc1ccc(-c2nnc(-c3cccc(S(N)(=O)=O)c3)o2)cc1	0.571	61.4	108		
NS(=O)(=O)c1ccc(C(=O)NNC(=O)c2ccc(Cl)cc2)cc1	11.7	55.9	4.8		
N#Cc1ccc(C(=O)NNC(=O)c2ccc(S(N)(=O)=O)cc2)cc1	1.17	16.1	14		
N#Cc1ccc(-c2nnc(-c3ccc(S(N)(=O)=O)cc3)o2)cc1	0.318	24.3	76		
NS(=O)(=O)c1ccc(C(=O)NNC(=O)c2ccccc2)cc1	> 100	62.8	< 0.6		
NS(=O)(=O)c1ccc(-c2nnc(-c3ccc(F)cc3)o2)cc1	0.079	83.8	1060		
NS(=O)(=O)c1ccc(-c2nnc(-c3ccc(Cl)c(Cl)c3)o2)cc1				44	60
NS(=O)(=O)c1ccc(-c2nnc(-c3ccccc3)o2)cc1	0.168	63.9	380		
